This is a sample that favours compounds with a hit; in the whole collection about 2.2% have one here.
Rtt109 Vps75 – blocks Candida albicans Rtt109/Vps75 acetyltransferase activity | 330,000 tested, 0.16% active | AID 540336 | Q5AAJ8 | purified Rtt109/Vps75, ThioGlo CoA-SH fluorescence, 4 h | inhibition, % at 34.9 µM;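 active means inhibition of at least 50% in every replicate; inconclusive means best replicate reaches 50% inhibition but some replicates fall short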
CAL PDZ FP-1 – blocks peptide binding to human CAL PDZ domain | Q9HD26 | purified CAL PDZ, TMR-peptide fluorescence polarization, 1 h | inhibition, % at 20 µM | 330,000 tested, 0.02% active | AID 504414;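 active means highest replicate inhibition of at least 40%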;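 further: plate controls were DMSO neutral control wells for no effect and unlabeled competitor peptide control wells for full effect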
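Assay system – tagged CAL PDZ protein CerCALP, purified · Timing – 1 h at RT · Compound – single point, 20 µM · Measured by – fluorescence polarization from S- and P-plane intensities, G-factor corrected · Evaluation – inhibition from polarization loss · Probe or stimulus – TMR reporter peptide T*-PRC34 · Buffer or medium – pH 7.4 phosphate-saline buffer, reducing agent, detergent, IgG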
CAL PDZ FP-2 – CAL PDZ (human) peptide binding inhibition | purified CAL PDZ, TMR-peptide fluorescence polarization, 1 h | inhibition, % at 24.9 µM | 300,000 tested, 0.92% active;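 active means mean inhibition of at least 30% with at least half of replicates also reaching 30%; inconclusive means no clear call, values can overlap the other calls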;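 further: 0% = DMSO neutral control and 100% = excess unlabeled competitor peptide PRC23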
CDK5 inh – CDK5/p35 (human) kinase inhibition | Q00535+Q15078 | Recombinant CDK5/p35, ADP-Glo luminescence, 60 min | inhibition, % at 10 µM | 330,000 tested, 0.01% active;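 active means highest replicate inhibition of at least 50% and at least 75% of replicates reaching 50%; inconclusive means only one of the two criteria met; inactive means both criteria failed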;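 further: plate controls were DMSO neutral control for no effect and GW8510 at 10 µM for full effect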
dFosB act – activators of mouse delta FosB homodimer. 340,000 tested, 0.99% active. activation, % at 25 µM. AID 493131. purified delta FosB, TAMRA-CDK5 oligo fluorescence polarization; percent of positive-control signal above neutral wells. P13346;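 active means mean activation above about 17%, with every replicate also reaching it, limit read from the data, passing the limit was not always enough; inconclusive means only one of the two conditions met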
Target sequence (P13346 whole entry, looked up): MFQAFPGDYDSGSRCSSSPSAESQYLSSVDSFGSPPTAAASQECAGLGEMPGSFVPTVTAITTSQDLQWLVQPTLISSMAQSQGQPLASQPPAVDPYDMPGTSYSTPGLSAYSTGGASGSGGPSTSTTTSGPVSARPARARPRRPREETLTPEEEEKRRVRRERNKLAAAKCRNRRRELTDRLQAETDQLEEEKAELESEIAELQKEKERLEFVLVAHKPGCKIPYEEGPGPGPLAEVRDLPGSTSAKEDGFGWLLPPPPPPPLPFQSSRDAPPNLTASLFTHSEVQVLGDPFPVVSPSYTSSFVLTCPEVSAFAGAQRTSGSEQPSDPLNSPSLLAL
DYRK1A inh – Dyrk1A (rat) kinase inhibition. Q63470. ADP-Glo luminescence, NFATc1 peptide. inhibition, % at 12.5 µM. 310,000 tested, 0.43% active. AID 504441; in the data active means inhibition above about 50%;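 further: plate controls were vehicle with enzyme for no effect and no enzyme for full effect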
Active calls of the source: *; ? = inconclusive; . = not tested or not shown; + = active, no number.

SMILES	Rtt109 Vps75	CAL PDZ FP-1	CAL PDZ FP-2	CDK5 inh	dFosB act	DYRK1A inh
CCc1nnc2n1N=C(c1ccc(OC)cc1)CS2	-8.2	-1.1	.	1.5	-7.9	6.1
CCOc1cc(C(=O)Nc2cc3c(cc2N2CCOCC2)n(C)c(=O)n3C)cc(OCC)c1OCC	-6.2	0.2	.	1.1	-4.4	9.2
O=C(C1=C(O)C(=O)N(CCN2CCOCC2)C1c1ccccc1)c1cccs1 (stereo not given)	21.9	-0.5	31.5*	0.5	4.6	3.1
COc1ccc(CN(C)C(=O)CNC(=O)CNC(=O)c2ccc(Cl)cc2Cl)cc1F	-4.0	-1.1	+	1.0	-6.5	-5.1
OCC[C@H]1C[C@@H](O)[C@H](O)[C@@]2(CCc3ccccc3CO2)O1	-4.8	-0.1	-1.4	-3.6	5.0	-13.3
CCc1noc(C)c1C(=O)OCC(=O)NCc1ccccc1OC	-7.8	-0.9	-4.7	-1.7	-6.7	.
O=C(COC(=O)c1cccc2ccccc12)NCC1CCCO1 (stereo not given)	-2.7	-4.5	-0.4	-0.6	-4.7	2.4
CCCNC(=O)Cn1sc2nc(C)cc(C)c2c1=O	112.6*	-3.1	1.1	14.7	-3.4	-2.7
CC(=O)c1ccc(NC(=O)C(C)OC(=O)c2ccc(NS(=O)(=O)c3ccc(F)c(F)c3)cc2)cc1 (stereo not given)	-1.1	-2.1	-3.5	-0.2	-13.4	-7.7
Cc1[nH]ccc(=O)c1Oc1ncc(C(F)(F)F)cc1Cl	.	-2.9	-1.9	0.0	-1.6	-3.2
CC(=O)Nc1ccc(SCC(=O)Nc2ccccc2-c2ccccc2)cc1	1.5	1.3	3.2	5.9	-4.9	2.4
CCCCN(C(=O)c1cc2c(s1)CCCCC2)c1c(N)n(CC(C)C)c(=O)[nH]c1=O	-18.0	-4.1	-1.9	2.0	-2.7	-4.6
COc1ccc(N=C2S/C(=C\c3ccc(Cl)c([N+](=O)[O-])c3)C(=O)N2CCN(C)C)cc1	3.6	.	-3.2	1.0	23.0*	-6.3
CC[C@H](C)Cc1cn([C@@H](CCCN=C(NC(=O)OC(C)(C)C)NC(=O)OC(C)(C)C)C(=O)NCCCCCCCCCCC(=O)N2CCN(C(=O)OC(C)(C)C)CC2)nn1	-0.2	-0.7	-4.1	-0.4	33.0*	-1.8
CCN1C[C@@H]2[C@@H]3C(=O)N(C)C(=O)[C@@H]3[C@](C)(C1=O)N2C(=O)c1ccc(Br)cc1	-3.1	-0.9	-1.2	-0.4	4.6	-0.1
Cc1ccccc1NC(=O)Cc1ccccc1	5.8	-2.0	69.6*	0.2	-1.1	0.1
Nc1c(C(=O)Nc2ccc3c(c2)OCCO3)nnn1CCc1ccccc1	1.5	-0.2	.	1.8	-7.5	1.6
CSC1=NCCN1C(=O)C12CC3CC(CC(C3)C1)C2	0.1	-2.7	4.9	-0.1	-8.2	.
COc1ccc(-c2csc(NC(=S)NC(=O)c3cccs3)n2)cc1OC	1.3	-1.7	5.8	0.1	-4.5	1.0
CCOC(=O)c1c(C)n(-c2ccc(C)cc2)c2ccc(OCC(O)CNCCCO)cc12 (stereo not given)	67.4*	-1.3	-8.4	-0.3	9.0	1.4
CN1CCN(C(=O)/C(=C/c2cn(S(=O)(=O)N(C)C)c3ccccc23)NC(=O)c2ccccc2F)CC1	-6.2	-2.0	53.7*	0.4	-11.7	-1.9
OC(CNCCc1ccc(Cl)cc1)COc1ccc2ccccc2c1 (stereo not given)	13.2	-1.1	-6.8	2.8	3.6	3.2
Cc1c(C)c2ccc(OC(C)C(=O)NCCCn3ccnc3)c(C)c2oc1=O (stereo not given)	4.1	-0.5	71.1*	0.7	-5.4	0.0
CC(=O)c1ccc(S(=O)(=O)N(C)CC(=O)NCC2CCCCC2)cc1	2.5	-1.7	-1.7	-0.1	-10.1	-0.1
CCOC(=O)c1ccc(N=c2scc(C)n2CC)cc1	-4.9	-2.6	-5.8	-1.0	-1.4	-0.1
c1cc2c(cc1CNc1ccc(N3CCOCC3)cc1)OCO2	-1.2	0.5	-0.6	-1.8	-3.1	-0.8
CCOC(=O)N1CCN(C(=O)c2ccc3c(=O)n(-c4ccc(OC)cc4OC)c(=S)[nH]c3c2)CC1	-0.7	-2.5	81.7*	1.4	14.2	-1.5
O=C(Nc1cccc(Br)c1)c1cc(=O)c2ccccc2o1	8.0	-0.9	6.1	1.4	7.4	-1.8
